Consider three molecules from publication PMC2649974 (Proteins, 2009).

What is called Kd is the equilibrium constant for the complex coming apart. By Km is commonly meant the concentration of substrate that gives half-maximal velocity.

Assay [1] concerns the target T1, human PMK (Homo sapiens, UniProt Q15126).
T1 sequence (Q15126 1-192): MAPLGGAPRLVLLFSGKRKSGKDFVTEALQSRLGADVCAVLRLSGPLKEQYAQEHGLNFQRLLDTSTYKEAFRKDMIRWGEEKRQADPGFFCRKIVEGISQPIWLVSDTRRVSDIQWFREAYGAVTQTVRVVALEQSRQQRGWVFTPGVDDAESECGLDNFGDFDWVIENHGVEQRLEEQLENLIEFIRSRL
The assay is classed as binding. The settings on record: for Kd: read-out: Kd in all complexes, binary and ternary complexes, NMR, pH 6.5, 25 °C. Put shortly:
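Uniformly 15N-labelled His6-tagged human PMK from E. coli BL21(DE3) Rosetta, Ni-purified. Held at 400-600 μM in 20 mM KH2PO4, 5 mM DTT, 10% D2O, 0.02% NaN3, pH 6.5, 25 °C. Mg-ADP (1:1 MgCl2) or M5P added in 100 μM steps to saturation, in either order. Fast-exchange 1H/15N shifts (15N scaled by 6.51) were fitted to a quadratic with total protein and ligand.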

Assay [2] has as its target T1, human PMK. The settings on record: previously reported Km values; cited from earlier work.

`Nc1ncnc2c1ncn2[C@@H]1O[C@H](COP(=O)(O)OP(=O)(O)NP(=O)(O)O)[C@@H](O)[C@H]1O` [AMP-PNP]: the “binding to PMK (in words)” value on human PMK [1] (compared to ATP or ADP, HSQC titration onto Apo-PMK) is reported as “binds only weakly”.
Take `C[C@@](O)(CCOP(=O)(O)O)CC(=O)O` [M5P, mevalonate 5-phosphate]: at human PMK [1], the Kd fell in the range of 6 to 60 µM. In addition, the Km at human PMK [2] was 34 ± 3 µM.
`Nc1ncnc2c1ncn2[C@@H]1O[C@H](COP(=O)(O)OP(=O)(O)O)[C@@H](O)[C@H]1O` [Mg-ADP, ADP]: on human PMK [1], the Kd was 6 to 60 µM. For the same molecule, on human PMK [2], the Km is 47 ± 5 µM.
